This is an account of results in ChEMBL document CHEMBL1122782, “Bulky amine analogues of ketoprofen: potent antiinflammatory agents” (J Med Chem, 1984).

Broadly, the inhibition in vivo is the share of the control response that was lost under treatment. As usually defined, the Inhibition is the relative decrease from the control value, in per cent.

In assay [1] the test system is Rattus norvegicus. Briefly: The mean increase in paw volume was compared between drug treated groups and placebo to calculate the percent inhibition in rats at 0.02 mmol/kg by carrageenan Edema Assay; 20-29. It counts as functional.
The test system of assay [2] is Rattus norvegicus. Briefly: The mean increase in paw volume was compared between drug treated groups and placebo to calculate the percent inhibition in rats at 0.02 mmol/kg by carrageenan Edema Assay; 30-39. It counts as functional. Particulars: Rattus norvegicus.
For assay [3], the system named is Rattus norvegicus. Briefly: The mean increase in paw volume was compared between drug treated groups and placebo to calculate the percent inhibition in rats at 0.02 mmol/kg by carrageenan Edema Assay; 0-19. In kind it is functional.
Assay [4] relates to Rattus norvegicus. Nature of the assay: The percent inhibition was calculated from the average differences in hind paw volume between the adjuvant injected controls and the adjuvant-injected medicated rats at 0.08 mmol/kg; 60-69. In kind it is functional. Conditions: Rattus norvegicus.
The subject of assay [5] is Rattus norvegicus. Briefly: The mean increase in paw volume was compared between drug treated groups and placebo to calculate the percent inhibition in rats at 0.08 mmol/kg by carrageenan Edema Assay; 30-39. It counts as functional.
Assay [6] deals with Rattus norvegicus. Nature of the assay: The percent inhibition was calculated from the average differences in hind paw volume between the adjuvant injected controls and the adjuvant-injected medicated rats at 0.08 mmol/kg; 90-99. It counts as functional.
Assay [7] concerns Rattus norvegicus. Briefly: The mean increase in paw volume was compared between drug treated groups and placebo to calculate the percent inhibition in rats at 0.08 mmol/kg by carrageenan Edema Assay; 40-49. In kind it is functional.
The test system of assay [8] is Rattus norvegicus. Nature of the assay: The percent inhibition was calculated from the average differences in hind paw volume between the adjuvant injected controls and the adjuvant-injected medicated rats at 0.08 mmol/kg; 70-79. It counts as functional.
Assay [9] deals with Rattus norvegicus. Briefly: Ulcerogenicity was measured in stomach during the 3 week adjuvant arthritis test, no of animals with ulcers out of 8 animals tested at 0.08 mM/kg (33.7 mg) was reported. It counts as functional. In outline:
(§1)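 Male Sprague-Dawley rats (200–230 g) were injected in the plantar tissue of one hind paw with 0.1 mL of 0.6% M. butyricum suspension in heavy mineral oil. Daily oral gavage began on the day of adjuvant injection and ran for the 21 days, with drug suspended in 1% gum tragacanth or a corn oil-water emulsion. At the end the rats were sacrificed and the small intestine and stomach were examined for ulcers. Results are given as animals with ulcers/animals tested.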

For assay [10], the system named is Rattus norvegicus. Nature of the assay: Antiinflammatory efficacy is measured by the weight gain in rats during the 3 week adjuvant arthritis test at 0.005 mM/kg (2.11 mg). In kind it is functional. In outline: (§2)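 Rats were adjuvant-injected (M. butyricum in mineral oil, one hind paw) or given a mineral-oil placebo. They were dosed by gavage daily for 21 days from the injection day, with vehicle only for both control groups, then weighed at the end. Weight gain % = (treated − adjuvant control)/(negative control − adjuvant control) × 100.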

Assay [11] relates to Rattus norvegicus. Briefly: Ulcerogenicity was measured in intestine during the 3 week adjuvant arthritis test, no of animals with ulcers out of 8 animals tested at 0.08 mM/kg (33.7 mg) was reported. It counts as functional. In outline: (§3)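 In the 21-day adjuvant arthritis model, male Sprague-Dawley rats (200–230 g) received an M. butyricum mineral-oil suspension into one hind paw. They were dosed daily by gavage from the day of injection. At the end of the study the rats were killed, and the small intestines were examined for ulcers. Results are given as the number of ulcerated animals over the number tested.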

Assay [12] concerns Rattus norvegicus. Nature of the assay: Ulcerogenicity was measured in stomach during the 3 week adjuvant arthritis test, no of animals with ulcers out of 4 animals tested at 0.02 mM/kg (8.43 mg) was reported. In kind it is functional. In outline:
as §1

The test system of assay [13] is Rattus norvegicus. Briefly: Antiinflammatory efficacy is measured by the weight gain in rats during the 3 week adjuvant arthritis test at 0.08 mM/kg (33.7 mg). In kind it is functional. In outline:
as §2

The subject of assay [14] is Rattus norvegicus. Nature of the assay: Antiinflammatory efficacy is measured by the percent inhibition of paw volume during the 3 week adjuvant arthritis test at 0.005 mM/kg (2.11 mg). In kind it is functional. In outline: (§4)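 Male Sprague-Dawley rats (200–230 g) were used in groups of eight. Each received 0.1 mL of 0.6% M. butyricum in heavy mineral oil into the plantar tissue of one hind paw. Daily oral gavage in 1% gum tragacanth or corn oil-water emulsion began on the injection day and ran 21 days. Total hind paw volume was measured by mercury displacement, and inhibition was taken versus vehicle-treated adjuvant controls.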

For assay [15], the species on record is Rattus norvegicus. Briefly: Compound was evaluated for highest non-ulcerogenic dose (less than 50% ulcer incidence). In kind it is functional. Particulars: read-out: ED50. The essentials: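 Taken from the 21-day adjuvant arthritis test in male Sprague-Dawley rats dosed orally each day from the day of adjuvant injection. Small intestines and stomachs were examined for ulceration at the end. The value is the highest dose giving less than 50% ulcer incidence.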

In assay [16] the test system is Rattus norvegicus. Nature of the assay: Antiinflammatory efficacy is measured by the percent inhibition of paw volume during the 3 week adjuvant arthritis test at 0.02 mM/kg (8.43 mg). It counts as functional. The essentials:
as §4

In assay [17] the test system is Rattus norvegicus. Nature of the assay: The percent inhibition was calculated from the average differences in hind paw volume between the adjuvant injected controls and the adjuvant-injected medicated rats at 0.08 mmol/kg; 80-89. It counts as functional.
The subject of assay [18] is Rattus norvegicus. Nature of the assay: Ulcerogenicity was measured in intestine during the 3 week adjuvant arthritis test, no of animals with ulcers out of 4 animals tested at 0.02 mM/kg (8.43 mg) was reported. In kind it is functional. The essentials: as §3
Assay [19] has as its system Rattus norvegicus. Briefly: Antiinflammatory efficacy is measured by the weight gain in rats during the 3 week adjuvant arthritis test at 0.02 mM/kg (8.43 mg). It counts as functional. In outline: as §2
In assay [20] the test system is Rattus norvegicus. Nature of the assay: Antiinflammatory efficacy is measured by the percent inhibition of paw volume during the 3 week adjuvant arthritis test at 0.08 mM/kg (33.7 mg). It counts as functional. In outline: as §4
Assay [21] concerns Rattus norvegicus. Nature of the assay: Ulcerogenicity was measured in intestine during the 3 week adjuvant arthritis test, no of animals with ulcers out of animals tested at 0.16 mM/kg (67.4 mg) was reported; toxic. In kind it is functional, organism-based. In outline: as §1
Assay [22] relates to Rattus norvegicus. Briefly: The mean increase in paw volume was compared between drug treated groups and placebo to calculate the percent inhibition in rats at 0.02 mmol/kg by carrageenan Edema Assay; 40-49. In kind it is functional.
Assay [23] has as its system Rattus norvegicus. Nature of the assay: The percent inhibition was calculated from the average differences in hind paw volume between the adjuvant injected controls and the adjuvant-injected medicated rats at 0.08 mmol/kg; 40-49. In kind it is functional.

Molecules are shown by their SMILES.

Consider `Cc1ccccc1C(=O)c1cccc(C(C)CN2CCCCC2CC2CCCCC2)c1` (centres undefined), for which, in assay [1], the inhibition in vivo at 20 µmol/kg was 20%.

For `CC(CN1CCCCC1CCCC1CCCCC1)c1cccc(C(O)c2ccccc2)c1` (centres undefined), the inhibition in vivo at 20 µmol/kg in assay [2] was 30%.

Consider `O/N=C(/c1ccccc1)c1cccc(CCN2CCOCC2)c1`, for which the inhibition in vivo at 20 µmol/kg in assay [3] was 0%.

Turning to `Cc1ccc(C(=O)c2cccc(C(C)CN3CCCCC3CC3CCCCC3)c2)cc1` (centres undefined), the inhibition in vivo at 20 µmol/kg in [3] was 0%.

In the case of `CC(CN1CCCCC1CC1CCCCC1)c1cccc(C(O)c2c(Cl)cccc2Cl)c1` (centres undefined), in assay [3], the inhibition in vivo at 20 µmol/kg is 0%.

In the case of `CC(CN1CCCCC1CC1CCCCC1)c1cccc(C(O)c2cccc(Cl)c2)c1` (centres undefined), the inhibition in vivo at 20 µmol/kg in [3] is 0%.

In the case of `CC(CN1CCCCC1CC1CCCCC1)c1cccc(C(C)(O)c2ccccc2)c1` (centres undefined), the inhibition in vivo at 20 µmol/kg in assay [3] is 0%.

Regarding `NC(c1ccccc1)c1cccc(CCN2CCOCC2)c1` (centres undefined), the inhibition in vivo at 20 µmol/kg in [3] is 0%.

Regarding `OC(c1ccccc1)c1cccc(CCN2CCCCC2CC2CCCCC2)c1` (centres undefined), the inhibition in vivo at 20 µmol/kg in assay [3] was 0%.

`O=C(c1ccccc1)c1cccc(CCN2CCCCC2CC2CCCCC2)c1` (centres undefined): the inhibition in vivo at 20 µmol/kg in [1] was 20%.

With `COc1ccc(C(=O)c2cccc(C(C)CN3CCCCC3CC3CCCCC3)c2)cc1` (centres undefined), in assay [4], the inhibition in vivo at 80 µmol/kg was 60%. Moreover, in assay [1], the inhibition in vivo at 20 µmol/kg was 20%.

As to `Cc1cccc(C(=O)c2cccc(C(C)CN3CCCCC3CC3CCCCC3)c2)c1` (centres undefined), the inhibition in vivo at 20 µmol/kg in assay [3] was 0%.

Take `Cc1ccc(C(O)c2cccc(C(C)CN3CCCCC3CC3CCCCC3)c2)cc1` (centres undefined): in assay [3], the inhibition in vivo at 20 µmol/kg was 0%.

In the case of `CC(CN1CCCCC1C1CCCCC1)c1cccc(C(=O)c2ccccc2)c1` (centres undefined), the inhibition in vivo at 80 µmol/kg in [5] is 30%; in [6], 90%.

For the molecule `CC(CN1CCC(CN2CCCCC2)CC1)c1cccc(C(=O)c2ccccc2)c1` (centres undefined), the inhibition in vivo at 80 µmol/kg is 40% in assay [7] and 90% in [6].

Turning to `CC(CN1CCCC1CC1CCCCC1)c1cccc(C(=O)c2ccccc2)c1` (centres undefined), the inhibition in vivo at 80 µmol/kg in [7] was 40%; in assay [8], 70%.

Regarding `COc1ccc(C(O)c2cccc(C(C)CN3CCCCC3CC3CCCCC3)c2)cc1` (centres undefined), the inhibition in vivo at 20 µmol/kg in assay [3] was 0%.

With `CC(CN1CCCCC1CCCC1CCCCC1)c1cccc(C(=O)c2ccccc2)c1` (centres undefined), the inhibition in vivo at 80 µmol/kg in assay [5] is 30%.

With `CC(CN1CCCCC1CC1CCCCC1)c1cccc(C(N)c2ccccc2)c1` (centres undefined), the inhibition in vivo at 80 µmol/kg in [6] is 90%. Besides, in assay [2], the inhibition in vivo at 20 µmol/kg was 30%.

As to `CC(CN1CCCCC1CC1CCCCC1)c1cccc(C(C)c2ccccc2)c1` (centres undefined), the inhibition in vivo at 20 µmol/kg in [3] was 0%.

Consider `CC(CN1CCCCC1CC1CCCCC1)c1cccc(C(=O)c2ccccc2Cl)c1` (centres undefined), for which, in assay [8], the inhibition in vivo at 80 µmol/kg is 70%. Further, the inhibition in vivo at 20 µmol/kg in assay [2] was 30%.

Regarding `CC(CN1CCCCC1CC1CCCCC1)c1cccc(C(=O)c2ccc(F)cc2)c1` (centres undefined), the Ulcerogenic index in assay [9] is 1; in [11], 3; in assay [12], 0; in [18], 1; in assay [21] it was “Toxic”. For the same molecule, the Weight gain in [10] worked out at 50%; in assay [13], 81%; in assay [19], 31%. In addition, the Inhibition in [14] stood at 61%; in assay [16], 55%; in assay [20], 85%. In assay [15], the highest non-ulcerogenic dose was 3 µmol/kg. The inhibition in vivo at 80 µmol/kg in assay [17] is 80%. Also, the inhibition in vivo at 20 µmol/kg in assay [2] was 30%.

In the case of `CC(CN1CCCCC1CC1CCCCC1)c1cccc(/C(=N\O)c2ccccc2)c1` (centres undefined), the inhibition in vivo at 20 µmol/kg in assay [22] was 40%. Moreover, the inhibition in vivo at 80 µmol/kg in assay [6] is 90%.

For `CN(C)CCCNCCc1cccc(C(=O)c2ccccc2)c1`, the inhibition in vivo at 80 µmol/kg in assay [23] is 40%; in assay [5], 30%.

Turning to `CC(CN1CCCCC1CC1CCCCC1)c1cccc(Cc2ccccc2)c1` (centres undefined), the inhibition in vivo at 80 µmol/kg in assay [6] is 90%. Further, the inhibition in vivo at 20 µmol/kg in [1] is 20%.

As to `CC(CN1CCCCC1CCC1CCCCC1)c1cccc(C(=O)c2ccccc2)c1` (centres undefined), the inhibition in vivo at 80 µmol/kg was 30% in assay [5] and 90% in assay [6].

As to `CC(CN1CCOCC1)c1cccc(C(N)c2ccccc2)c1` (centres undefined), the inhibition in vivo at 80 µmol/kg is 40% in assay [7] and 70% in assay [8].

Regarding `CC(CN1CCCCC1CC1CCCCC1)c1cccc(C(=O)c2ccc(Cl)c(Cl)c2)c1` (centres undefined), in assay [3], the inhibition in vivo at 20 µmol/kg is 0%.

Turning to `CC(CN1CCCCC1)c1cccc(C(=O)c2ccccc2)c1` (centres undefined), the results for the inhibition in vivo at 80 µmol/kg in [23] and in assay [5] were 40% and 30%, respectively.
